SKN-1 block: blocks SKN-1 activity in C. elegans; inhibition, % at 21.8 µM; C. elegans VP596 Pgst-4::GFP/RFP ratio, acrylamide-induced, 24 h; 0.49% of 360,000 active; AID 624304;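 active means interference check ratio from 0.5 to 1.5 plus GFP to RFP signal ratio inhibition reaching or exceeding a fixed threshold, cut at about 30% in these data, passing the limit was not always enough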
CendR NRP1 mod: alters CendR peptide binding to human NRP-1. FAM-RPARPAR peptide binding to NRP-1, fluorescence polarization. inhibition, % at 25 µM. 0.85% of 360,000 active. AID 602438;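 active means inhibition or corrected inhibition above about 18%, plus a signal ratio from 0.5 to 1.5, limit read from the data, passing the limit was not always enough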
MT1-MMP act inh: blocks activation of human MT1-MMP; P50281; HT1080 RFP-PRO-GFP cells, GFP/RFP ratio fluorescence, overnight; percent of plate control window, DMSO zero; GFP/RFP ratio change, % at 20 µM; 0.061% of 360,000 active; AID 651647;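 active means GFP/RFP ratio change of at least 30% with cell ATP level not reduced by more than half and red fluorescence within 50% of control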
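Assay system – RFP-PRO-GFP reporter HT1080 cells · Compound dosing – single dose of 20 µM compound, 1% DMSO final · Incubation – overnight compound exposure at 37 °C · Measure – GFP/RFP fluorescence ratio · Benchmarks – DMSO wells and RFP-L50D-GFP cells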
hiPSC survival: hiPSC single-cell survival enhancement; AID 602274; 0.044% of 360,000 active; ATPlite luminescence; 100% = ROCK inhibitor wells, 0% = DMSO; survival enhancement, % at 20 µM; in the data active means survival enhancement above about 18%;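 further: cells exposed to compounds for 16 hours before the ATP read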
MT1-MMP conf: validation of inhibitors of human MT1-MMP activation; 10% of 200 active; HT1080 RFP-PRO-GFP cells, GFP and RFP fluorescence ratio, overnight; shares compounds with MT1-MMP act inh; inhibition, % at 20 µM;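 active means inhibition of at least 50% in the primary cell screen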
An asterisk follows results filed as active; . = no result given. Sampled rows, rich in hits. Any-hit rate of the full collection: about 1.4%.

SMILES	SKN-1 block	CendR NRP1 mod	MT1-MMP act inh	hiPSC survival	others
O=C1NC(=S)N(c2ccc(F)cc2)C(=O)/C1=C\c1ccoc1	6.2	-318.0	-29.6	1.0
O=C1CC=C2C3CC4N(CCC45c4cc(O)c(O)cc4N1C25)CC3=CCBr (centres undefined)	2.1	25.8*	1.5	0.2
O=C(O)CC1OCC=C2CN3CCC45C6=CC(=O)C(=O)C([N+](=O)[O-])=C6NC4C1C2CC35 (centres undefined)	26.9	25.2*	9.0	0.7
OC(c1cccc(Cl)c1)(c1cccc(Cl)c1)C1CN2CCC1CC2 (centres undefined)	10.6	40.4*	-26.8	-6.4
O=C(c1cccc(C(F)(F)F)c1)C1CCCN(Cc2ncc[nH]2)C1 (centres undefined)	-2.1	6.2	0.5	-0.7
C[n+]1c2ccccc2nc2ccc(NCCO)cc21	86.5	14.4	55.1*	-0.8	MT1-MMP conf=37.6
CN1C(=O)C(=Cc2ccc(Sc3ccccc3)o2)C(=O)N(C)C1=S	28.4	-82.8	36.2	-0.6
O=[N+]([O-])c1ccc(N(CCO)CCO)c2c1no[n+]2[O-]	47.4*	4.5	.	-5.8
CCOC(=O)c1c(N)n(CCCOC(=O)c2ccco2)c2nc3ccccc3nc12	35.0*	-4.5	4.1	-3.5
O=c1[nH]c(=O)n(Cc2ccco2)c(O)c1C=NC1CCN(Cc2ccccc2)CC1	14.3	-19.1	4.3	-0.4
O=C(Nc1cc(Cl)cc(Cl)c1)N1Cc2ccccc2-n2nncc2C1	-4.0	5.0	3.8	-2.3
C[C@H]1C/C=C/[C@H]2[C@H](O)[C@H](C)[C@@](C)(O)[C@H]3[C@H](Cc4ccccc4)NC(=O)[C@]32[C@H](O)/C=C/[C@](C)(O)C1	8.3	1.9	1.5	0.5
COC(=O)C1=C(c2ccc(OC)c(OC)c2)C[C@@H]2CC[C@H]1N2C(=O)NCCOc1ccccc1	10.2	0.7	1.2	2.3
CN(C)c1ccc(C(=O)c2ccc(N(C)C)cc2)cc1	41.6*	-3.5	-7.0	-2.3
C=C1[C@@H](C)[C@H]2[C@H](Cc3ccccc3)NC(=O)[C@]23OC(=O)/C=C/[C@H](O)CCC[C@@H](C)C/C=C/[C@H]3[C@@H]1O	6.6	10.4	10.3	40.1*
CN1CCN(c2ccc([N+](=O)[O-])c(Sc3nncn3C)c2)CC1	3.5	2.8	-1.1	0.0
CNc1ccc2nc3ccccc3[n+](C)c2c1	91.1	29.1*	67.3*	-0.5	MT1-MMP conf=49.2
CCC(C)N1C(=O)/C(=C\c2ccc(N3CCCCCC3)cc2)C(=O)NC1=S (centres undefined)	32.7	-15.9	33.5*	1.8	MT1-MMP conf=3.1
CN1C(=O)C(=Cc2ccc(Sc3ccccc3)o2)C(=O)N(C)C1=O	18.2	-25.8	32.7*	-0.8	MT1-MMP conf=3.3
COc1cc2c(cc1OC)-c1c(OC)c(OC)cc3c1[C@H](C2)N(C)CC3	7.1	29.2*	50.4*	-1.5	MT1-MMP conf=5.3
C[N+]1=C(/C=C/Nc2ccccc2)C(C)(C)c2ccccc21	50.2	-13.9	37.8*	-1.6	MT1-MMP conf=26.3
CSc1nnc([C@@H](N)Cc2c[nH]c3ccccc23)o1	-9.1	0.0	2.0	0.5
COc1ccccc1-n1c(O)c(/C=C2\C=Nc3ccccc32)c(=O)[nH]c1=O	16.1	-31.8	-11.2	-0.1
CCCOC(=O)COc1cc(C)cc2oc(=O)c3c(c12)CCC3	7.9	11.2	6.6	0.2
COC(=O)C1C(O)CC2CCC1N2C (centres undefined)	0.9	-3.7	-1.5	3.4
SMILES	SKN-1 block	CendR NRP1 mod	MT1-MMP act inh	hiPSC survival	others
OCCNc1c2c(nc3ccccc13)CCCC2	12.5	4.4	-6.5	2.6
O=C1NC(=S)N(c2ccc(Cl)cc2)C(=O)/C1=C/N1CCN(C(=O)c2ccco2)CC1	43.8*	-105.5	-12.4	-0.9
CN1CCN(c2ccc([N+](=O)[O-])c(Sc3ccccn3)c2)CC1	-7.1	27.8*	6.1	0.6
Cc1c(C(=O)Nc2ccccc2)c2cc(O)ccc2n1Cc1ccccc1	14.1	-4.2	-0.7	1.7
C=C1C(C)C2C(Cc3ccccc3)NC(=O)C23C(OC(C)=O)C=CC(C)(O)CC(C)CC=CC3C1O (centres undefined)	7.2	7.3	12.5	60.4*
O=C(Nc1ccc(Cl)cc1C(=O)c1ccccc1)c1ccccc1	1.6	24.9*	-0.4	0.7
